What was measured:
Conditions in all cases: in vivo
Mus musculus [1] = test: Toxicity in mouse assessed as renal function measuring serum urea level at 50 mg/kg, ip for seven consecutive days relative to control; format: organism-based; parameters: dose 50 mg/kg, route intraperitoneal
In short: (§1)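 Once-daily ip dosing for seven consecutive days in male mice (22–28 g), with vehicle (2% DMSO in saline) as control. At the end of treatment, blood taken from the retro-orbital plexus under light anesthesia. Serum obtained without anticoagulant by centrifugation at 2500 rpm for 15 min, then assayed biochemically for urea and creatinine. Means ± SEM, 6–9 animals per group.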

Mus musculus [2] = test: Toxicity in mouse assessed as renal function measuring serum creatinine level at 50 mg/kg, ip for seven consecutive days relative to control; format: organism-based; parameters: dose 50 mg/kg, route intraperitoneal; in short: as §1
Mus musculus [3] = test: Toxicity in mouse assessed as liver function measuring serum ALT level at 50 mg/kg, ip for seven consecutive days relative to control; format: organism-based; parameters: dose 50 mg/kg, route intraperitoneal
In short: (§2)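 Mice were weighed and dosed ip once daily for 7 consecutive days, vehicle controls alongside, and monitored for toxic signs and general appearance. At the end, retro-orbital blood was taken under light anesthesia for leukocyte counts. Serum, from blood centrifuged at 2500 rpm for 15 min without anticoagulant, was used for ALT and AST.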

Mus musculus [4] = test: Toxicity in mouse assessed as liver function measuring serum AST level at 50 mg/kg, ip for seven consecutive days relative to control; format: organism-based; parameters: dose 50 mg/kg, route intraperitoneal; in short: as §2
Mus musculus [5] = test: Toxicity in mouse assessed as leukogram at 50 mg/kg, ip for seven consecutive days relative to control; format: organism-based; parameters: dose 50 mg/kg, route intraperitoneal; in short: as §2
Mus musculus [6] = test: Toxicity in mouse assessed as gastric inflammation at 50 mg/kg, ip for seven consecutive days relative to control; format: organism-based, Stomach; parameters: dose 50 mg/kg, route intraperitoneal
In short: (§3)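 After 7 daily ip doses, stomachs were cryosectioned at 3 μm and stained with H&E. Sections were scored blind 0–4 for inflammatory infiltrate, edema, epithelial loss and necrosis. Ten fields (40×) were read per section, means ± SEM.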

Mus musculus [7] = test: Toxicity in mouse assessed as gastric ulcer at 50 mg/kg, ip for seven consecutive days relative to control; format: organism-based, Stomach; parameters: dose 50 mg/kg, route intraperitoneal; in short: as §3
Mus musculus [8] = test: Toxicity in mouse assessed as inflammatory cell infiltrate in gastric mucosa at 50 mg/kg, ip for seven consecutive days relative to control; format: organism-based; parameters: dose 50 mg/kg, route intraperitoneal; in short: as §3
Mus musculus [9] = test: Toxicity in mouse assessed as edema in gastric mucosa at 50 mg/kg, ip for seven consecutive days relative to control; format: organism-based; parameters: dose 50 mg/kg, route intraperitoneal; in short: as §3
Mus musculus [10] = test: Toxicity in mouse assessed as necrosis in gastric mucosa at 50 mg/kg, ip for seven consecutive days relative to control; format: organism-based; parameters: dose 50 mg/kg, route intraperitoneal; in short: as §3
Mus musculus [11] = test: Toxicity in mouse assessed as reduction in corporal mass at 100 mg/kg, ip for seven consecutive days relative to control; format: organism-based; parameters: dose 100 mg/kg, route intraperitoneal; in short: as §2
Mus musculus [12] = test: Toxicity in mouse assessed as change in general appearance at 100 mg/kg, ip for seven consecutive days relative to control; format: organism-based; parameters: dose 100 mg/kg, route intraperitoneal; in short: as §2
Mus musculus [13] = test: Toxicity in mouse assessed as renal function measuring serum urea level at 100 mg/kg, ip for seven consecutive days relative to control; format: organism-based; parameters: dose 100 mg/kg, route intraperitoneal; in short: as §1
Mus musculus [14] = test: Toxicity in mouse assessed as renal function measuring serum creatinine level at 100 mg/kg, ip for seven consecutive days relative to control; format: organism-based; parameters: dose 100 mg/kg, route intraperitoneal; in short: as §1
Mus musculus [15] = test: Toxicity in mouse assessed as liver function measuring serum ALT level at 100 mg/kg, ip for seven consecutive days relative to control; format: organism-based; parameters: dose 100 mg/kg, route intraperitoneal; in short: as §2
Mus musculus [16] = test: Toxicity in mouse assessed as liver function measuring serum AST level at 100 mg/kg, ip for seven consecutive days relative to control; format: organism-based; parameters: dose 100 mg/kg, route intraperitoneal; in short: as §2
Mus musculus [17] = test: Toxicity in mouse assessed as leukogram at 100 mg/kg, ip for seven consecutive days relative to control; format: organism-based; parameters: dose 100 mg/kg, route intraperitoneal; in short: as §2
Mus musculus [18] = test: Toxicity in mouse assessed as gastric inflammation at 100 mg/kg, ip for seven consecutive days relative to control; format: organism-based, Stomach; parameters: dose 100 mg/kg, route intraperitoneal; in short: as §3
Mus musculus [19] = test: Toxicity in mouse assessed as gastric ulcer at 100 mg/kg, ip for seven consecutive days relative to control; format: organism-based, Stomach; parameters: dose 100 mg/kg, route intraperitoneal; in short: as §3
Mus musculus [20] = test: Toxicity in mouse assessed as inflammatory cell infiltrate in gastric mucosa at 100 mg/kg, ip for seven consecutive days relative to control; format: organism-based; parameters: dose 100 mg/kg, route intraperitoneal; in short: as §3
Mus musculus [21] = test: Toxicity in mouse assessed as edema in gastric mucosa at 100 mg/kg, ip for seven consecutive days relative to control; format: organism-based; parameters: dose 100 mg/kg, route intraperitoneal; in short: as §3
Mus musculus [22] = test: Toxicity in mouse assessed as necrosis in gastric mucosa at 100 mg/kg, ip for seven consecutive days relative to control; format: organism-based; parameters: dose 100 mg/kg, route intraperitoneal; in short: as §3
Mus musculus [23] = test: Neurotoxicity in mouse assessed as effect on motor coordination at 100 mg/kg, ip after 40 mins by Rotarod test

Measured: Activity

COc1c(O)cc2c(c1O)[C@@H]1O[C@H](CO)[C@@H](O)[C@H](O)[C@H]1OC2=O [BERGENIN]
Non-toxic: all assays above
